# Source: ChEMBL document CHEMBL1145612, “Antagonists of the human adenosine A2A receptor. Part 2: Design and synthesis of 4-arylthieno[3,2-d]pyrimidine derivatives” (Bioorg Med Chem Lett, 2008)
# Activity calls are given as the source filed them. The calls are words filed in the database; no cut-off is given here.
# Tests used:
# Adenosine receptor A2a [1] = target: T1, Adenosine receptor A2a (Homo sapiens, UniProt P29274); assay: Binding affinity at human adenosine A2A receptor
# Adenosine receptor A1 = target: T2, Adenosine receptor A1 (Homo sapiens, UniProt P30542); assay: Binding affinity at human adenosine A1 receptor
# T2 sequence (P30542 whole entry): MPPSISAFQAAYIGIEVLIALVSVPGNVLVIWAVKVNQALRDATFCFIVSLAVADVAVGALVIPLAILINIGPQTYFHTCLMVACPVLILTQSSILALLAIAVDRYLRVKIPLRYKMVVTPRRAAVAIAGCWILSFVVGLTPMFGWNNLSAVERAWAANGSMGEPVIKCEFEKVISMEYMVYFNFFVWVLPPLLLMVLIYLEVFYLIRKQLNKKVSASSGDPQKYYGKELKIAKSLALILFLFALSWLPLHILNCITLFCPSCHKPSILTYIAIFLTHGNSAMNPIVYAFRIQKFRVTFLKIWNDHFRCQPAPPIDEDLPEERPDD
# Adenosine receptor A2a [2] = target: T1, Adenosine receptor A2a; assay: Agonist activity at human recombinant adenosine A2A receptor expressed in CHO cells assessed as calcium mobilization by FLIPR assay; format: functional, cell-based
# Mus musculus [3] = assay: Reversal of haloperidol-induced hypolocomotion in mouse at 30 mg/kg, ip; format: functional, organism-based; parameters: dose 30 mg/kg
# Outline: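 Haloperidol-induced hypolocomotion model in mice. Test compound was given intraperitoneally at 30 mg kg-1, and reversal of the reduced locomotion was assessed.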
# Adenosine receptor A2b = target: T3, Adenosine receptor A2b (Homo sapiens, UniProt P29275); assay: Binding affinity at human adenosine A2B receptor
# T3 sequence (P29275 whole entry): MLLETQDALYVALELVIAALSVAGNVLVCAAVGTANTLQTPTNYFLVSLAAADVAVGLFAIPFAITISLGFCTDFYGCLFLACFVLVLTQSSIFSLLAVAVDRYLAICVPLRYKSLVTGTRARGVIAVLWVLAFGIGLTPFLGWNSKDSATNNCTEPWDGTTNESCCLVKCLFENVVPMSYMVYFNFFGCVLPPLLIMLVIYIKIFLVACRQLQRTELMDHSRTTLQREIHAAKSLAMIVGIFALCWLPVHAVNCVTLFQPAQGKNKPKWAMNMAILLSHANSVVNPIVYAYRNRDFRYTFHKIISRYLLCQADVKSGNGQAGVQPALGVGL
# Adenosine receptor A3 = target: T4, Adenosine receptor A3 (Homo sapiens, UniProt P0DMS8); assay: Binding affinity at human adenosine A3 receptor
# T4 sequence (P0DMS8 whole entry): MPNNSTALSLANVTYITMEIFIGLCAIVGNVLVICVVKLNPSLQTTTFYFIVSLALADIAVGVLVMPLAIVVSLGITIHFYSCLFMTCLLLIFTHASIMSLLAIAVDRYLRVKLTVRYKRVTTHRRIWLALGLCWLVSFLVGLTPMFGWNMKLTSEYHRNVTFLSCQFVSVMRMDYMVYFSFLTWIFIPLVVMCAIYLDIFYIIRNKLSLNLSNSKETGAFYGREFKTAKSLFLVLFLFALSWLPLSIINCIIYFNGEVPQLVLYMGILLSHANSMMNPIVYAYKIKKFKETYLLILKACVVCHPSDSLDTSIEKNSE
# Mus musculus [4] = assay: Reversal of haloperidol-induced hypolocomotion in mouse at 10 mg/kg, sc; format: functional, organism-based; parameters: dose 10 mg/kg
# T1 sequence (P29274 whole entry): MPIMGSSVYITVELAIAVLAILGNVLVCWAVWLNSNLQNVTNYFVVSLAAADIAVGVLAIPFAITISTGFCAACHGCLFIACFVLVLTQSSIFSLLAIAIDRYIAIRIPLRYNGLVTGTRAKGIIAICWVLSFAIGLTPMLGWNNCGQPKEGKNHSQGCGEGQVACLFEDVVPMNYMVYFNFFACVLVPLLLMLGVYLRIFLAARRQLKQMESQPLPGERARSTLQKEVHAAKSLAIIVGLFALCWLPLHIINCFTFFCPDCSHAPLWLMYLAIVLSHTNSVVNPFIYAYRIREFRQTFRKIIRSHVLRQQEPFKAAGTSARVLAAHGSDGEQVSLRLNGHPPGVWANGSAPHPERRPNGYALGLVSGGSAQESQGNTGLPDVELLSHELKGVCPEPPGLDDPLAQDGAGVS
Structure (SMILES),Ki (Adenosine receptor A2a [1]),Ki (Adenosine receptor A1),EC50 (Adenosine receptor A2a [2]),Activity (Mus musculus [3]),Ki (Adenosine receptor A2b),Ki (Adenosine receptor A3),Activity (Mus musculus [4])
Cc1nc(-c2nc(N(C)C)nc3ccsc23)sc1C,6.6 nM,254 nM,> 10000 nM,inactive,,,
COc1nc(-c2cccs2)c2sccc2n1,444 nM,1590 nM,> 10000 nM,inactive,,,
Clc1nc(-c2cccs2)c2sccc2n1,391 nM,2040 nM,> 10000 nM,inactive,,,
CCNc1nc(-c2ccco2)c2sccc2n1,58 nM,375 nM,> 10000 nM,Active,,,
CN(C)c1nc(-c2ccoc2)c2sccc2n1,748 nM,3470 nM,> 10000 nM,,,,
Cc1ccc(-c2nc(N(C)C)nc3ccsc23)nc1,19 nM,1260 nM,> 10000 nM,inactive,,,
CN(C)c1nc(-c2cc3ccccc3s2)c2sccc2n1,1330 nM,1260 nM,> 10000 nM,,,,
Cc1csc(-c2nc(N(C)C)nc3ccsc23)n1,,303 nM,,Active,,,
OCCNc1nc(-c2nccs2)c2sccc2n1,18 nM,57 nM,> 10000 nM,Active,,,
CCc1nc(-c2ncc[nH]2)c2sccc2n1,142 nM,5530 nM,> 10000 nM,Active,,,
CCc1nc(-c2nc(C)cs2)c2sccc2n1,2.1 nM,413 nM,> 10000 nM,Active,,,
CN(C)c1nc(-c2ncc[nH]2)c2sccc2n1,299 nM,5770 nM,> 10000 nM,Active,,,
CCc1nc(-c2ccoc2)c2sccc2n1,681 nM,10000 nM,> 10000 nM,,,,
OCCNc1nc(-c2cccs2)c2sccc2n1,172 nM,401 nM,> 10000 nM,Active,,,
CCc1nc(-n2nccn2)c2sccc2n1,779 nM,4940 nM,> 10000 nM,,,,
CN(C)c1nc(-c2ccco2)c2sccc2n1,60 nM,2200 nM,> 10000 nM,Active,,,
CN(C)c1nc(-c2cccs2)c2sccc2n1,55 nM,1960 nM,> 10000 nM,inactive,,,
CCc1nc(-c2cccc(C)n2)c2sccc2n1,,1270 nM,,inactive,,,
Nc1nc(-c2nccs2)c2sccc2n1,,675 nM,> 10000 nM,Active,,,
Cc1cnc(-c2nc(N(C)C)nc3ccsc23)s1,5.7 nM,908 nM,> 10000 nM,inactive,,,

Structure (SMILES),Ki (Adenosine receptor A2a [1]),Ki (Adenosine receptor A1),EC50 (Adenosine receptor A2a [2]),Activity (Mus musculus [3]),Ki (Adenosine receptor A2b),Ki (Adenosine receptor A3),Activity (Mus musculus [4])
CCc1nc(-c2nccs2)c2sccc2n1,1.6 nM,388 nM,> 10000 nM,Active,721 nM,1810 nM,
CCc1nc(-c2ccccn2)c2sccc2n1,13 nM,917 nM,> 10000 nM,Active,,,
CN(C)c1nc(-c2nccs2)c2sccc2n1,2.3 nM,366 nM,> 10000 nM,Active,1560 nM,1760 nM,
CCc1nc(-c2ccco2)c2sccc2n1,30 nM,3210 nM,> 10000 nM,,,,
CN(C)c1nc(-c2ccccn2)c2sccc2n1,26 nM,1590 nM,> 10000 nM,,,,
CC(C)(C)c1nc(-c2nccs2)c2sccc2n1,3.1 nM,240 nM,> 10000 nM,inactive,,,
OC[C@H]1CCCN1c1nc(-c2nccs2)c2sccc2n1,,250 nM,,Active,,,
CCNc1nc(-c2cccs2)c2sccc2n1,154 nM,813 nM,> 10000 nM,inactive,,,
CC(C)c1nc(-c2nccs2)c2sccc2n1,1.4 nM,208 nM,> 10000 nM,Active,865 nM,476 nM,
CN(C)c1nc(-c2cn[nH]c2)c2sccc2n1,3080 nM,5510 nM,> 10000 nM,,,,
Clc1nc(-c2nccs2)c2sccc2n1,20 nM,615 nM,> 10000 nM,,,,
CNc1nc(-c2ccco2)c2sccc2n1,40 nM,568 nM,> 10000 nM,Active,,,
CN(C)c1nc(-c2nccn2C)c2sccc2n1,14 nM,1100 nM,> 10000 nM,inactive,,,
CN(C)c1nc(-c2cnccn2)c2sccc2n1,81 nM,990 nM,> 10000 nM,inactive,,,
OCCNc1nc(-c2ccco2)c2sccc2n1,203 nM,868 nM,> 10000 nM,inactive,,,
Nc1nc(-c2ccco2)c2sccc2n1,,,> 10000 nM,Active,,,
c1csc(-c2nc(C3CC3)nc3ccsc23)n1,,259 nM,,Active,910 nM,945 nM,Active
CCc1nc(-c2cccs2)c2sccc2n1,69 nM,1470 nM,> 10000 nM,inactive,,,
OC[C@@H]1CCCN1c1nc(-c2nccs2)c2sccc2n1,,14 nM,,Active,2480 nM,456 nM,
